Article PMC4415852 (Cancer cell, 2015)

What was measured:
[1] = target: T1, menin (Homo sapiens, UniProt O00255); assay: Isothermal Titration Calorimetry, binding to menin; conditions: in words
T1 sequence (O00255 1-610): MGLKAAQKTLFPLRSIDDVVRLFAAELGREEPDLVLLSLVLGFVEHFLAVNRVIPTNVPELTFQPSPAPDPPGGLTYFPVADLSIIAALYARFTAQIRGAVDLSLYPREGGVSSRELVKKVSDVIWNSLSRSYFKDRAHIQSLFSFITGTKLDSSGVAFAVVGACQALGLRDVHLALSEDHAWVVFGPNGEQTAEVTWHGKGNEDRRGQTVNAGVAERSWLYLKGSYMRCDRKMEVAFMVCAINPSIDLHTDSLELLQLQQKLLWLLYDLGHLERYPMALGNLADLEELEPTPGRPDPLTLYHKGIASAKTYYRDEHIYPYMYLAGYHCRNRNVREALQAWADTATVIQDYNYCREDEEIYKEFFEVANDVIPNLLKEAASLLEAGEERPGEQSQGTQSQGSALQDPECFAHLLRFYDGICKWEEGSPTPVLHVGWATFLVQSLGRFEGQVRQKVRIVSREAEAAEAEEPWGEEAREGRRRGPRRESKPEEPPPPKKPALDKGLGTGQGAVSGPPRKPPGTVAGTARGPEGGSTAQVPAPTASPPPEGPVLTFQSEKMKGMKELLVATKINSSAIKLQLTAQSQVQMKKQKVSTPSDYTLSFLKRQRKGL

[2] = tested on: murine bone marrow cells (BMC) transformed with the MLL-AF9 oncogene; assay: MTT cell viability assay, MLL-AF9 transformed BMCs; type: cell-based; conditions: read-out: half-maximal growth inhibitory concentration (GI50); after 7 days of treatment
Procedure, shortened: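 Leukemia cells were plated and exposed to a test compound titration or 0.25% DMSO at 37 °C for 7 days. On day 4, media was changed, viable cell numbers were reset to the starting density and compound was re-supplied. Viability was read by MTT absorbance at 570 nm from titration curves. n = 4, mean ± SD.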

[3] = tested on: BMCs transformed with the Hoxa9/Meis1 oncogenes (HM-2); assay: MTT cell viability assay, Hoxa9/Meis1 transformed BMCs; type: cell-based, murine; conditions: HM-2 BMCs, 7 days
Procedure, shortened: (§1)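 Cells were plated with test compound or 0.25% DMSO and kept at 37 °C for 7 days. At day 4 the media was changed, viable cell numbers were reset to the starting density and compound was re-added. Read-out was MTT with absorbance at 570 nm, from titration curves. Mean ± SD, n = 4. Non-MLL lines were HL-60, NB4 and Jurkat; murine bone marrow cells were Hoxa9/Meis1-transformed.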

[4] = tested on: human leukemia cell lines without MLL translocations; assay: MTT assay, human leukemia cell lines without MLL translocations; type: cell-based; conditions: in words
Procedure, shortened: as §1

[5] = tested on: MV4;11 human leukemia cells expressing MLL-AF4; assay: Long term viability study in MV4; type: cell-based; conditions: MV4;11, at day 10, first treatment phase
Procedure, shortened: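 Cycle of 10 days exposure to test compound at several concentrations, 10 days wash-out without compound, then 10 further days of re-treatment. Viable cell numbers were normalized to the DMSO control. Values are means of duplicates ± SD. The day-10 read-out is taken from the first exposure phase.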

[6] = target: T2, menin-MLL-AF9 interaction (Homo sapiens, UniProt O00255); assay: Co-immunoprecipitation in HEK293 cells transfected with MLL-AF9; type: cell-based; conditions: at sub-micromolar concentrations
T2 sequence (O00255 1-610): T1 sequence (O00255 1-610)

[7] = Pharmacokinetic studies in mice; type: in vivo; conditions: single intravenous or oral dose
[8] = tested on: MLL-AF9 leukemia; assay: Bone marrow transplantation model of murine MLL-AF9 leukemia; type: in vivo; conditions: for increase of median survival: MI-463 50 mg/kg, MI-503 80 mg/kg, twice daily oral gavage, 10 days
[9] = tested on: MLL leukemia patient samples; assay: Methylcellulose colony forming assay, MLL leukemia primary patient samples; type: cell-based, human; conditions: at submicromolar or low micromolar concentrations, 14 days
Procedure, shortened: (§2)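 Primary cells (peripheral blood mononuclear, thawed) were pre-cultured 24 hr in RPMI-1640 with 10% FBS, 1% penicillin/streptomycin, 10 ng/mL human IL-3 and 10 ng/mL IL-6 plus SCF. They were then plated in duplicate at 7.5–15 × 10^4 cells in cytokine-supplemented methylcellulose containing test compound or DMSO. Incubation was 14 days at 37 °C, 5% CO2, followed by iodonitrotetrazolium chloride staining. Colony counts were normalized to DMSO; mean ± SD, n = 2.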

[10] = tested on: control AML patient samples; type: cell-based, human; conditions: except at the highest concentration (6 μM) in the AML-9571 sample
Procedure, shortened: as §2

[11] = Tolerability in normal C57BL/6 mice; type: in vivo; conditions: 10 days, twice daily oral gavage
Procedure, shortened: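 Normal C57BL/6 mice received test compound or vehicle by oral gavage twice daily for 10 days, the same regimen as the leukemia survival studies. Body weight, organ weight and tissue damage were assessed afterwards.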

[12] = tested on: MV4;11 human MLL leukemia cells; conditions: for inhibition of tumor growth: once daily i.p., MI-503 60 mg/kg, MI-463 35 mg/kg, in words
[13] = tested on: MLL leukemia patient samples; assay: Cell viability assay in primary MLL leukemia patient samples; type: cell-based, human; conditions: 7 days of treatment, in words
Procedure, shortened: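 Primary AML cells (mononuclear cells from peripheral blood, isolated by density gradient and red cell lysis, frozen in 10% DMSO) were exposed to test compound or 0.25% DMSO vehicle for 7 days. Stains were anti-human CD45, CD34 and CD38, then Annexin V and 7-AAD, with ≥2 × 10^5 events per sample by flow cytometry. Annexin V/7-AAD double negative cells counted as viable, shown as % of DMSO. Blasts were hCD45+. Mean ± SD, n = 2.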

[14] = Metabolic stability; type: in vitro ADME; conditions: in words

**Q.** Which results are given for Cc1c(CN2CCC(Nc3ncnc4sc(CC(F)(F)F)cc34)CC2)ccc2c1cc(C#N)n2Cc1cn[nH]c1 [MI-503]?
**A.** binding affinity to menin [1]: low nanomolar; GI50 [2]: 220 nM; effect on cell growth inhibition [3]: no effect; growth suppressive activity [4]: only a minimal effect; GI50 [5]: 200 nM; inhibition of the menin-MLL-AF9 interaction [6]: effectively inhibit; oral bioavailability [7]: 75%; increase of median survival [8]: ~ 45%; reduction in colony number [9]: over 50%; effect on colony formation [10]: little effect; body weight, organ weight, tissue damage [11]: no decrease in body weight, organ weight or tissue damage; reduction in MV4;11 tumor volume ([12]; 60 mg/kg once daily i.p.): over 80%; inhibition of tumor growth [12]: strong inhibition

**Q.** Which “effect on cell growth inhibition” value [3] does the source give for Cc1c(CN2CCC(Nc3ncnc4sc(CC(F)(F)F)cc34)CC2)ccc2[nH]c(C#N)cc12 [MI-463] here?
**A.** The value was “no effect”.

**Q.** And the growth suppressive activity [4]?
**A.** Its growth suppressive activity is “only a minimal effect”.

**Q.** And the oral bioavailability [7]?
**A.** Its oral bioavailability is ~ 45%.

**Q.** And the “increase of median survival” value [8]?
**A.** The value was ~ 70%.

**Q.** And the “body weight loss / tolerability” value ([8]; MLL-AF9 leukemia mice, 10 days of treatment, twice daily p.o.)?
**A.** Its value is “no significant body weight loss”.

**Q.** And the “reduction in colony number” value [9]?
**A.** Its value is “over 50%”.

**Q.** What about the “effect on colony formation” value [10] of the same compound?
**A.** Its value is “little effect”.

**Q.** What about the “effect on cell growth and blast population” value [13] of the same compound?
**A.** Its value is “marked decrease”.

**Q.** What about the “body weight, organ weight, tissue damage” value [11] of the same compound?
**A.** The value was “no decrease in body weight, organ weight or tissue damage”.

**Q.** And the “inhibition of tumor growth” value [12]?
**A.** The value was “strong inhibition”.

**Q.** For CC1(C)CN=C(N2CCN(c3ncnc4sc(CC(F)(F)F)cc34)CC2)S1 [MI-2-2], which metabolic stability [14] is on record?
**A.** The metabolic stability was “very poor”.
